Assay results: ChEMBL document CHEMBL1124462, “Synthesis, DNA binding, and biological evaluation of synthetic precursors and novel analogues of netropsin” (J Med Chem, 1989)
In brackets after ≈: the same amount, converted by molar mass.

How the values were obtained:
Vero [1] = experiment: Minimum cytotoxic concentration required to cause a microscopically detectable alteration of normal cell morphology and show antiviral activity in african green monkey (Vero B) cells; assay type: functional; settings: Chlorocebus sabaeus
Raji [2] = experiment: Dose required to inhibit Human B-Lymphoblast (Raji) cell proliferation by 50%; assay type: functional; settings: read-out: CD50 (the source's name)
FM3A = experiment: In vitro inhibition of FM3A (murine mammary carcinoma) cell proliferation.; assay type: functional; settings: Mus musculus, read-out: CD50 (the source's name)
HeLa [3] = experiment: Minimum inhibitory concentration required to reduce Coxsackie virus B4 induced cytopathogenicity by 50% in HeLa cells; assay type: functional; settings: Homo sapiens
Method in brief: (§1)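 Cell cultures (PRK, HeLa or Vero B) are infected at 100 × CCID50. Cytopathogenicity is recorded once it reaches completion in the untreated virus-infected controls. The minimum inhibitory concentration is given in μg/mL.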

HeLa [4] = experiment: Minimum inhibitory concentration required to reduce polio virus -1 induced cytopathogenicity by 50% in HeLa cells; assay type: functional; settings: Homo sapiens
HeLa [5] = experiment: Minimum cytotoxic concentration required to cause a microscopically detectable alteration of normal cell morphology and show antiviral activity in HeLa cells; assay type: functional; settings: Homo sapiens
Method in brief: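 HeLa cell cultures exposed to compound for the same duration as the antiviral assay, then examined microscopically. The minimum cytotoxic concentration is the lowest level causing detectable alteration of normal cell morphology. Values are in μg/mL.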

L1210 = experiment: Dose required to inhibit Murine leukemia (L1210) cell proliferation by 50%; assay type: functional; settings: Mus musculus, read-out: CD50 (the source's name)
Human alphaherpesvirus 2 = experiment: Minimum inhibitory concentration required to reduce herpes simplex virus-2(G) induced cytopathogenicity by 50% in primary rabbit kidney cells (PRK); assay type: functional; method in brief: as §1
Human alphaherpesvirus 1 = experiment: Minimum inhibitory concentration required to reduce herpes simplex virus-1 (KOS) induced cytopathogenicity by 50% in primary rabbit kidney cells(PRK); assay type: functional; method in brief: as §1
[6] = tested on: Vesicular stomatitis virus; experiment: (§2) Minimum inhibitory concentration required to reduce vesicular stomatitis virus induced cytopathogenicity by 50% in primary rabbit kidney cells (PRK); assay type: functional
Oryctolagus cuniculus = species on record: Oryctolagus cuniculus; experiment: Minimum cytotoxic concentration required to cause a microscopically detectable alteration of normal cell morphology and show antiviral activity in primary rabbit kidney (PRK) cells; assay type: functional
[7] = Dose required to inhibit Human T-Lymphoblast (Molt/4F) cell proliferation by 50%; assay type: functional; settings: read-out: CD50 (the source's name)
Sindbis virus = experiment: (§3) Minimum inhibitory concentration required to reduce Sindbis virus induced cytopathogenicity by 50% in african green monkey (VeroB) cells; assay type: functional; method in brief: as §1
Vero [8] = experiment: Minimum inhibitory concentration required to reduce parainfluenza virus-3 induced cytopathogenicity by 50% in african green monkey (VeroB) cells; assay type: functional, Human respirovirus 3; settings: Chlorocebus sabaeus; method in brief: as §1
[9] = tested on: Mammalian orthoreovirus 1; experiment: Minimum inhibitory concentration required to reduce reovirus-1 induced cytopathogenicity by 50% in african green monkey (VeroB)cells; assay type: functional; method in brief: as §1
Semliki Forest virus = experiment: Minimum inhibitory concentration required to reduce semliki forest virus induced cytopathogenicity by 50% in african green monkey (VeroB) cells; assay type: functional; method in brief: as §1
Nucleic Acid [10] = experiment: Association constant against the polynucleotide poly(dA-dT); assay type: nucleic-acid assay
Method in brief: (§4)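 Competition with ethidium bromide binding at 25 °C in 0.01 M cacodylate buffer, pH 7.0, with 1.26 μM ethidium bromide and 1 μM polynucleotide. Bound ethidium is estimated from its fluorescence increase (V = 34 for poly(dA-dT), 25 for poly(dG-dC)). IC50 for 50% ethidium displacement comes from a fitted competition sigmoid. Kapp is calculated from IC50 assuming a binding size of four base pairs.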

Nucleic Acid [11] = experiment: Ratio of association constant of poly(dA-dT) and poly(dG-dC); assay type: nucleic-acid assay
Method in brief: (§5)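 Kapp for poly(dA-dT) and for poly(dG-dC) is each determined by ethidium bromide competition in 0.01 M cacodylate, pH 7.0, 25 °C, with 1.26 μM ethidium and 1 μM polynucleotide. IC50 comes from a fitted competition sigmoid and is converted to Kapp assuming a four-base-pair binding size. The ratio is taken between the two polynucleotides.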

Nucleic Acid [12] = experiment: Association constant against polynucleotide poly (dG-dC); assay type: nucleic-acid assay; method in brief: as §4
Vero [13] = experiment: Minimum inhibitory concentration required to reduce Coxsackie virus B4 induced cytopathogenicity by 50% in african green monkey (VeroB) cells; assay type: functional, Coxsackievirus B4; settings: Chlorocebus sabaeus; method in brief: as §1
Raji [14] = experiment: Inhibition of Human B-Lymphoblast Raji cell proliferation; assay type: functional; settings: read-out: CD50 (the source's name)
HeLa [15] = experiment: Minimum inhibitory concentration required to reduce vesicular stomatitis virus induced cytopathogenicity by 50% in HeLa cells; assay type: functional; settings: Homo sapiens
[16] = Minimum inhibitory concentration required to reduce herpes simplex virus-1 (KOS)induced cytopathogenicity by 50% in primary rabbit kidney cells (PRK); assay type: functional; settings: Oryctolagus cuniculus
[17] = Minimum inhibitory concentration required to reduce herpes simplex virus-2 (G)induced cytopathogenicity by 50% in primary rabbit kidney cells (PRK); assay type: functional; settings: Oryctolagus cuniculus
[18] = as §2; assay type: functional; settings: Oryctolagus cuniculus
Nucleic Acid [19] = experiment: Association constant against the polynucleotide poly (dA-dT).; assay type: nucleic-acid assay; method in brief: as §4
[20] = Minimum inhibitory concentration required to reduce herpes simplex virus-2 (G) induced cytopathogenicity by 50% in primary rabbit kidney cells (PRK); assay type: functional; settings: Oryctolagus cuniculus; method in brief: as §1
[21] = Minimum inhibitory concentration required to reduce herpes simplex virus-1 (KOS) induced cytopathogenicity by 50% in primary rabbit kidney cells (PRK); assay type: functional; settings: Oryctolagus cuniculus; method in brief: as §1
Vero [22] = experiment: as §3; assay type: ADME, cell-based; settings: Chlorocebus sabaeus, read-out: MIC; method in brief: as §1
[23] = Dose required to inhibit Murine mammary carcinoma (FM3A) cell proliferation by 50%; assay type: functional; settings: Mus musculus, read-out: CD50 (the source's name)
Nucleic Acid [24] = experiment: Ratio of association constant of poly (dA-dT) and poly (dG-dC); assay type: nucleic-acid assay; method in brief: as §5

| Structure (SMILES) | MCC (Vero [1]) [µg/mL] | CC50 (Raji [2]) [µg/mL] | MIC (HeLa [3]) [µg/mL] | MIC (HeLa [4]) [µg/mL] | MCC (HeLa [5]) [µg/mL] | CC50 (L1210) [µg/mL] | MIC (Human alphaherpesvirus 2) [µg/mL] | MIC (Human alphaherpesvirus 1) [µg/mL] | MIC [6] [µg/mL] | MCC (Oryctolagus cuniculus) | CC50 [7] [µg/mL] | MIC (Sindbis virus) [µg/mL] | MIC (Vero [8]) [µg/mL] | MIC [9] [µg/mL] | MIC (Semliki Forest virus) [µg/mL] | K app (Nucleic Acid [10]) [M⁻¹] | Ratio (Nucleic Acid [11]) | K app (Nucleic Acid [12]) [M⁻¹] | MIC (Vero [13]) [µg/mL] | MIC [16] [µg/mL] | also measured |
| --- | --- | --- | --- | --- | --- | --- | --- | --- | --- | --- | --- | --- | --- | --- | --- | --- | --- | --- | --- | --- | --- |
| C[C@H](NC(=O)c1cc(NC(=O)c2cc([N+](=O)[O-])cn2C)cn1C)C(=O)N[C@@H](C)C(=O)N[C@@H](C)C(=O)OC(C)(C)C | > 400 | > 100 | > 200 | > 400 | > 400 | > 100 | > 200 | > 100 | > 100 | >400 µg/mL | > 100 | > 200 | > 400 | > 200 | > 200 | < 100 | < 0.13 | 750 | > 200 | – | CC50 (FM3A): > 100 µg/mL |
| Cn1cc(NC(=O)c2cc([N+](=O)[O-])cn2C)cc1C(=O)NCCC#N | > 40 | – | > 10 | – | > 40 | > 100 | > 10 | > 10 | > 10 | >40 µg/mL | > 100 | > 10 | > 10 | > 10 | > 10 | < 100 | – | < 100 | > 10 | – | CC50 (Raji [14]): > 100 µg/mL |
| Cn1cc(NC(=O)c2cc([N+](=O)[O-])cn2C)cc1C(=O)NCCC(=N)N | 400 | > 100 | > 400 | – | > 400 | > 100 | > 200 | > 200 | > 100 | 400 µg/mL | > 100 | > 300 | > 200 | > 100 | 300 (≈ 830 µM) | 12000 | > 120 | < 100 | > 200 | – | – |
| Cn1cc([N+](=O)[O-])cc1C(=O)NCCCNCCCCN | > 400 | > 200 | > 400 | – | > 400 | > 200 | > 200 | > 200 | > 400 | >400 µg/mL | > 200 | > 400 | > 200 | > 100 | > 400 | 1e+06 | 2.38 | 420000 | > 200 | – | CC50 (FM3A): > 200 µg/mL |
| Nc1ncnc2c1ccn2[C@@H]1O[C@H](CO)[C@@H](O)[C@H]1O [TUBERCIDIN] | > 0.4 | – | 0.07 (≈ 0.263 µM) | 0.07 (≈ 0.263 µM) | > 0.4 | – | – | – | – | >0.4 µg/mL | – | 0.1 (≈ 0.376 µM) | 0.07 (≈ 0.263 µM) | 0.07 (≈ 0.263 µM) | > 0.4 | – | – | – | 0.07 (≈ 0.263 µM) | > 0.1 | MIC (HeLa [15]): 0.07 µg/mL (≈ 0.263 µM); MIC [17]: > 0.1 µg/mL; MIC [18]: 0.2 µg/mL (≈ 0.751 µM) |
| Cn1c(C(=O)NCCC#N)ccc1[N+](=O)[O-] | > 400 | > 50 | > 200 | – | 400 | > 50 | – | – | 300 (≈ 1350 µM) | 400 µg/mL | > 50 | – | > 100 | > 100 | > 100 | – | – | < 100 | > 200 | – | K app (Nucleic Acid [19]): < 100 M⁻¹; MIC [20]: > 200 µg/mL; MIC [21]: > 200 µg/mL; IC50 (Vero [22]): > 100 µg/mL |
| Cn1cc(NC(=O)c2cc(NC(=O)CNC(=N)N)cn2C)cc1C(=O)NCCC(=N)N [NETROPSIN] | > 400 | 139 (≈ 323 µM) | > 100 | > 100 | > 100 | 295 (≈ 685 µM) | – | – | – | >400 µg/mL | > 100 | > 400 | > 400 | > 400 | > 400 | – | – | 31000 | > 400 | > 400 | CC50 [23]: 321 µg/mL (≈ 746 µM); MIC (HeLa [15]): > 100 µg/mL; K app (Nucleic Acid [19]): 7.3e+08 M⁻¹; Ratio (Nucleic Acid [24]): 23500; MIC [17]: > 400 µg/mL; MIC [18]: > 400 µg/mL |
| Cn1cc(NC(=O)c2cc(NC(=O)CNC(=N)N)cn2C)cc1C(=O)NCCCNCCCCN | ≥ 200 | > 200 | > 200 | – | > 200 | > 200 | – | – | – | >=400 ug ml-1 | > 200 | > 200 | > 200 | > 100 | > 200 | – | – | 7.6e+06 | > 200 | > 200 | CC50 [23]: > 200 µg/mL; K app (Nucleic Acid [19]): 2e+07 M⁻¹; Ratio (Nucleic Acid [24]): 2.63; MIC [17]: > 200 µg/mL |
